Screening results as filed in PubChem BioAssay.
Sampled rows, rich in hits. Any-hit rate of the full collection: about 2.4%.
NadD inh: inhibitors of Staphylococcus aureus NadD; purified NadD enzyme, colorimetric absorbance read-out; inhibition, % at 20 µM; 0.78% of 360,000 active; in the data active = inhibition above about 26%
LMPTP inh: blocks human LMPTP phosphatase; inhibition, % at 20 µM; recombinant LMPTP-A, OMFP fluorogenic substrate, fluorescence intensity; P24666; 0.22% of 360,000 active; AID 651560;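 active = compounds that cut the enzyme signal by at least half of the control window in the single-dose screen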;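 also: plate controls were DMSO wells with enzyme plus substrate for no effect and substrate without enzyme for full effect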
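Assay system: LMPTP-A enzyme. Input: 0.625 nM LMPTP-A final. Probe or stimulus: 400 µM OMFP. Compound dosing: single 20 µM dose. Schedule: 50 min dark incubation at room temperature. Detection: fluorescence intensity of OMFP turnover product. Read-out: percent inhibition versus substrate-only and uninhibited controls. Benchmarks: no-enzyme low control, uninhibited high control.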
STEP block: STEP (human) phosphatase inhibition; P54829; recombinant STEP, OMFP fluorogenic substrate, fluorescence; inhibition, % at 20 µM; 0.25% of 360,000 active;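 active = inhibition at 20 µM, scaled per plate between control wells, above about 37%, limit read from the data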;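 also: 0% = DMSO with enzyme and substrate and 100% = substrate only without enzyme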
Target sequence (P54829 whole entry, looked up): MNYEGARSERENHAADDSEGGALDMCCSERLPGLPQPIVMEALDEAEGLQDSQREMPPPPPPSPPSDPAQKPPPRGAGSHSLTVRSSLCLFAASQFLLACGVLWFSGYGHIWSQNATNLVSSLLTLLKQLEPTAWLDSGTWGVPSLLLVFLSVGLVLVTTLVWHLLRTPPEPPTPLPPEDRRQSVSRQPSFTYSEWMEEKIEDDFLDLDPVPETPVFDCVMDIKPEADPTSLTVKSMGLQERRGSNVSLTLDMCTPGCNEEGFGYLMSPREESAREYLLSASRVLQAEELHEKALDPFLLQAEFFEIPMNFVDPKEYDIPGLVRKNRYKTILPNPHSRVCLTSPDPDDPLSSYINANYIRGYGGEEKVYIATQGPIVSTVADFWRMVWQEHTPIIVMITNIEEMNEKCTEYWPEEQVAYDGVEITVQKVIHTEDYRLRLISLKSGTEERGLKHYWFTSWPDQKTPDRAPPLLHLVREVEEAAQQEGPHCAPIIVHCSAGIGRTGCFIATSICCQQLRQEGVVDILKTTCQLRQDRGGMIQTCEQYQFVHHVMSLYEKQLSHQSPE
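System: STEP phosphatase, cell-free reaction; Buffer or medium: Bis-Tris pH 6.0 buffer with DTT, detergent; Incubation: 20 min at room temperature, dark; Measured by: fluorescence, 480/540 nm.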
Scp-1 inhibitor: inhibitors of human Scp-1 phosphatase | Q9GZU7 | Recombinant Scp1, phosphopeptide, malachite green phosphate absorbance | inhibition, % at 20 µM | 0.88% of 340,000 active | AID 493091;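 active = inhibition above about 50% at 20 µM, limit read from the data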;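 also: plate controls were DMSO wells with enzyme for no effect and wells lacking enzyme for full effect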
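Material – SCP-1 phosphatase catalytic domain, residues 76-261 · Buffer or medium – Acidic Tris acetate buffer with magnesium and detergent · Also added – Phospho 17-mer peptide substrate · Compound – single 20 µM dose, 1% DMSO · Times – 45 min room-temperature reaction, 5 min colour, 30 min stabiliser · Technique – Phosphate-binding colour reagent, absorbance read at 630 nm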
DNMT1 inh: inhibitors of human DNMT1; P26358; DNMT1 molecular beacon, Hinp1I cleavage, fluorescence; inhibition (reported as % activation of signal), % at 10 µM; 0.83% of 360,000 active; AID 588458; in the data active = inhibition above about 50%
SUMO1 PPI mod: modulators of human SUMO1-mediated protein-protein interactions; P63165; 0.33% of 360,000 active; inhibition, % at 20 µM; SUMO1 binding to a labelled peptide, TR-FRET, 1 h; in the data active = inhibition above about 37%
* hit, by the source's call.

`Cc1ccc(C(=O)c2c(C)oc3c2C(=O)C(=O)c2ccccc2-3)cc1` gave NadD inh 5, LMPTP inh 4, STEP block 17, Scp-1 inhibitor -7, DNMT1 inh 52* and SUMO1 PPI mod 18.
For O=C(O)c1cccc(Nc2nc(-c3ccc([N+](=O)[O-])cc3)nc3ccccc23)c1 the results were NadD inh 4, LMPTP inh 52*, STEP block 13, Scp-1 inhibitor 41, DNMT1 inh -10 and SUMO1 PPI mod -1.
Cc1ccc(C(=O)OCC(=O)c2ccccc2)cc1 was read as NadD inh -3, LMPTP inh 0, STEP block 2, Scp-1 inhibitor -9, DNMT1 inh 2 and SUMO1 PPI mod 2.
Screening CCCCn1nc(NC(=O)COC)c2cc3ccc(C)cc3nc21 returned NadD inh 8, LMPTP inh 2, STEP block -6, Scp-1 inhibitor 52*, DNMT1 inh 12 and SUMO1 PPI mod -6.
For CCSc1nc(C)nc2sc(C)c(C)c12 the results were NadD inh -3, LMPTP inh 1, STEP block 4, Scp-1 inhibitor -12, DNMT1 inh 24 and SUMO1 PPI mod 79*.
O=C(CCn1c(=O)[nH]c2ccsc2c1=O)NCc1ccc(F)cc1 was read as NadD inh 0, LMPTP inh -1, STEP block -1, Scp-1 inhibitor -9, DNMT1 inh 2 and SUMO1 PPI mod -1.
Nc1nc(N)c2c(ccc3c2ccn3Cc2cccc([N+](=O)[O-])c2)n1 was read as NadD inh 2, LMPTP inh 69*, STEP block 8, DNMT1 inh -10 and SUMO1 PPI mod 10.
For NC(=O)NC(=O)COC(=O)CN1C(=O)C2CCCCC2C1=O (centres undefined) the results were NadD inh 1, LMPTP inh -3, STEP block -2, Scp-1 inhibitor -2, DNMT1 inh 0 and SUMO1 PPI mod -2.
`CCN1CCN(S(=O)(=O)c2ccc(OC)c3ccccc23)CC1` gave NadD inh -7, LMPTP inh -3, STEP block 5, Scp-1 inhibitor -5, DNMT1 inh -5 and SUMO1 PPI mod 2.
For COc1ccc(C2C(C#N)=C(N)Oc3c2ccc2cccnc32)cc1OC (centres undefined) the results were NadD inh 4, LMPTP inh 2, STEP block 1, Scp-1 inhibitor -7, DNMT1 inh -5 and SUMO1 PPI mod -17.
COc1ccc(-c2csc(NC(=O)C3CSC4(C)CCC(=O)N34)n2)cc1 (centres undefined) was read as NadD inh 2, LMPTP inh 0, STEP block 3, Scp-1 inhibitor -5, DNMT1 inh 28 and SUMO1 PPI mod 1.
For CC1CCCN(Cc2c(O)ccc3c2O/C(=C\c2ccco2)C3=O)C1 (centres undefined) the results were NadD inh 14, LMPTP inh 14, STEP block -6, Scp-1 inhibitor 6, DNMT1 inh 61* and SUMO1 PPI mod 2.
Screening Cc1cc(C(=O)NC2CCCc3c2cnn3-c2ccc(C)c(C)c2)n(C)n1 (centres undefined) returned NadD inh 2, LMPTP inh 1, STEP block 0, Scp-1 inhibitor 79*, DNMT1 inh 1 and SUMO1 PPI mod -2.
Screening CC(/C=C1\SC(=S)N(C(C(=O)O)C(C)C)C1=O)=C\c1ccccc1 (centres undefined) returned NadD inh 12, LMPTP inh 1, STEP block 0, Scp-1 inhibitor -9, DNMT1 inh 6 and SUMO1 PPI mod -10.
O=C(COC(=O)c1cc([N+](=O)[O-])ccc1NCCO)c1ccc(Cl)cc1 was read as NadD inh -3, LMPTP inh 1, STEP block -1, Scp-1 inhibitor -3, DNMT1 inh -2 and SUMO1 PPI mod -16.
`CCOC(=O)C1CCN(Cc2ccccc2C)CC1` gave NadD inh 4, LMPTP inh 0, STEP block -1, Scp-1 inhibitor -11, DNMT1 inh 0 and SUMO1 PPI mod -5.
`O=C(O)C(Cc1ccccc1)N1C(=O)/C(=C/C=C/c2ccco2)SC1=S` (centres undefined) gave NadD inh 27, LMPTP inh 64*, STEP block 83*, Scp-1 inhibitor 84*, DNMT1 inh 97* and SUMO1 PPI mod 115*.
`CC(C)Nc1ncnc2[nH]ncc12` gave NadD inh -2, LMPTP inh -2, STEP block 5, Scp-1 inhibitor -10, DNMT1 inh -1 and SUMO1 PPI mod 2.
For CCc1cc(C(=O)N=Nc2c(O)[nH]c3ccc([N+](=O)[O-])cc23)c2ccccc2n1 the results were NadD inh 27, LMPTP inh 3, STEP block 0, Scp-1 inhibitor 1, DNMT1 inh -24 and SUMO1 PPI mod 9.
Screening C[C@H](CO)N1C[C@H](C)[C@@H](CN(C)C)Oc2c(NC(=O)c3ccncc3)cccc2C1=O returned NadD inh -2, LMPTP inh -1, STEP block -2, Scp-1 inhibitor 6, DNMT1 inh 3 and SUMO1 PPI mod 10.
COC(=O)c1c(N)[nH]c(C(=O)c2ccccc2)c1-c1ccccc1Br was read as NadD inh -5, LMPTP inh 0 and SUMO1 PPI mod -1.
For CCCCNC(=O)C1(C)CCC(=O)N1CCCn1ccnc1 (centres undefined) the results were NadD inh -9, LMPTP inh -1, STEP block -1, DNMT1 inh 2 and SUMO1 PPI mod 2.
For NC(=S)N=Nc1c(O)cc(O)c2[nH]c(=O)ccc12 the results were NadD inh 18, LMPTP inh 14, STEP block 39, Scp-1 inhibitor 85*, DNMT1 inh 66* and SUMO1 PPI mod 69*.
For CC(=O)N1c2ccc(Cl)cc2C2OCCC2C1c1ccco1 (centres undefined) the results were NadD inh -4, LMPTP inh -1, STEP block 0, Scp-1 inhibitor -7, DNMT1 inh 0 and SUMO1 PPI mod 4.
For CC[n+]1c(/C=C(\C)Nc2ccccc2)sc2ccccc21 the results were NadD inh 17, LMPTP inh 1, STEP block 1, Scp-1 inhibitor 79*, DNMT1 inh -3 and SUMO1 PPI mod -1.
C#CCOCCOCCOCCNc1nc(N2CCN(C(=O)CCCCCCCCCCNC(=O)Cn3cc(C[C@@H](C)O)nn3)CC2)nc(N2CCN(C(=O)CCCCCCCCCCNC(=O)[C@H](CCCCN)n3cc(C[C@@H](C)CC)nn3)CC2)n1 was read as NadD inh 44*, LMPTP inh 6, STEP block 4, Scp-1 inhibitor 33, DNMT1 inh -109 and SUMO1 PPI mod 26.
